Compound activity as filed in PubChem.
CDK5 inh: inhibitors of human CDK5/p35 kinase; Q00535+Q15078; Recombinant CDK5/p35, ADP-Glo luminescence, 60 min; inhibition, % at 10 µM; actives 0.01% (n = 330,000);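 active means highest replicate inhibition of at least 50% and at least 75% of replicates reaching 50%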;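 further: plate controls were DMSO neutral control for no effect and GW8510 at 10 µM for full effect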
CAL PDZ FP-1: CAL PDZ (human) peptide binding inhibition; inhibition, % at 24.9 µM; Q9HD26; purified CAL PDZ, TMR-peptide fluorescence polarization, 1 h; actives 0.92% (n = 300,000);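 active means mean inhibition of at least 30% with at least half of replicates also reaching 30%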;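 further: 0% = DMSO neutral control and 100% = excess unlabeled competitor peptide PRC23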
CAL PDZ FP-2: blocks peptide binding to human CAL PDZ domain; inhibition, % at 20 µM; Q9HD26; AID 504414; purified CAL PDZ, TMR-peptide fluorescence polarization, 1 h; actives 0.02% (n = 330,000);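 active means highest replicate inhibition of at least 40%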;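 further: plate controls were DMSO neutral control wells for no effect and unlabeled competitor peptide control wells for full effect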
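Test system: tagged CAL PDZ domain / Buffer or medium: sodium phosphate/NaCl buffer pH 7.4 with TCEP, IgG, Thesit / Reagent: TMR-labelled reporter peptide T*-PRC34 bound in PDZ groove / Compound dosing: single point, 20 µM / Schedule: 1 h incubation at room temperature before polarization reading / Technique: fluorescence polarization (mP) / Benchmarks: unlabelled peptide, DMSO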
C2C12 statin: protects C2C12 myotubes from simvastatin toxicity; ATP luminescence, 48 h; scaled: DMSO 0, geranylgeraniol control 100; rescue of ATP level, % at 7.49 µM; actives 0.78% (n = 330,000);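 active means mean ATP rescue above about 67%, or every replicate alone reaching that limit, limit read from the data, passing the limit was not always enough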;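 further: myotubes were challenged with 10 µM simvastatin during compound exposure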
dFosB act: mouse delta FosB homodimer activation. P13346. purified delta FosB, TAMRA-CDK5 oligo fluorescence polarization; percent of positive-control signal above neutral wells. activation, % at 25 µM. actives 0.99% (n = 340,000);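 active means mean activation above about 17%, with every replicate also reaching it, limit read from the data, passing the limit was not always enough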
Target sequence (P13346 whole entry, looked up): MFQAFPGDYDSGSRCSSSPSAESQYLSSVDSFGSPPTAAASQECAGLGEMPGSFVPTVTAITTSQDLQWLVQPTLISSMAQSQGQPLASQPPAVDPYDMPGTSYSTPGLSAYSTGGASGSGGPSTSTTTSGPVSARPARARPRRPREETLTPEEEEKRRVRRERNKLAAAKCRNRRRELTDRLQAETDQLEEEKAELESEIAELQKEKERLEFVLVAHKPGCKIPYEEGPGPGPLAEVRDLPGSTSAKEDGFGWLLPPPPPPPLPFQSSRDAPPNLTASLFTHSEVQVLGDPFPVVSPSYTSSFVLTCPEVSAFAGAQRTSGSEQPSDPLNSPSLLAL
S100A4 inh HTS: inhibitors of human S100A4 binding to myosin IIA peptide | S100A4/TAMRA-MyoIIA peptide fluorescence polarization | P26447 | actives 0.14% (n = 360,000) | inhibition, % at 10.7 µM | AID 652163;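 active means mean inhibition of at least 70% across replicates, with every replicate also reaching that level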
Target sequence (P26447 whole entry, looked up): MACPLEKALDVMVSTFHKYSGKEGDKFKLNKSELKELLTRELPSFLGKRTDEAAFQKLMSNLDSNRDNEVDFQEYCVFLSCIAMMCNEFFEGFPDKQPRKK
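Test system: S100A4 monomer protein; Medium: HEPES pH 7.2 with CaCl2, KCl, NaCl, DTT, Triton; Probe or stimulus: TAMRA-labelled myosin IIA heavy-chain peptide probe, 5 nM; Doses: one dose per compound; Times: polarization read 5 min after assay mix addition, stable 5–60 min; Benchmarks: neutral control DMSO, positive control TFP.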
An asterisk follows results filed as active; u = inconclusive; x = not tested or not shown. A selection: hits, their analogues and other compounds. The true share with any hit is near 2%.

SMILES	CDK5 inh	CAL PDZ FP-1	CAL PDZ FP-2	C2C12 statin	dFosB act	S100A4 inh HTS
O=C(CCCn1c(SCc2ccccc2F)nc2ccccc2c1=O)NCC1CCCO1 (stereo unspecified)	1	0	-4	5	-7	-2
CCC(=O)c1ccc(OCC(O)CNC(C)c2ccccc2)cc1 (stereo unspecified)	-3	7	0	x	0	x
Cc1onc(-c2ccccc2Cl)c1C(=O)Nc1nnc(-c2cccc([N+](=O)[O-])c2)s1	0	5	-1	-16	-2	-4
CC(C)CNC(=O)c1cccc(NC(=O)c2ccccc2-c2ccccc2C(=O)O)c1	1	89*	x	-6	10	-7
CCOc1ccc(NC(=O)CC2C(=O)N(c3cccc(OC)c3)C(=O)N2CCOC)cc1 (stereo unspecified)	1	59*	-2	28	-2	-1
CN(C)CCCN(C(=O)c1ccc(S(=O)(=O)N2CCCCCC2)cc1)c1nc2cc3c(cc2s1)OCO3	x	x	x	-10	x	-1
O=C(c1ccccc1)N1CCN(C(=O)C2CC2)CC1	0	-4	-2	34	1	-1
C=CCc1c(C)[nH]c2ccc(C)cc2c1=O	0	-2	-1	95*	3	x
O=Cc1ccc(-c2ccc([N+](=O)[O-])cc2Cl)o1	-2	-3	0	x	-3	0
COc1ccc(Cl)cc1NC(=O)c1nnn(CC(=O)Nc2ccc(C)c(C)c2)c1N	-1	x	1	3	125*	-3
Cc1ccc(Nc2cc(C)nc(NCc3ccccc3)n2)cc1	1	-1	-3	x	u	-8
Cc1cc(O)c(Sc2ccc(Cl)cc2)c(=O)[nH]1	-1	55*	1	x	1	2
CCOC(=O)N1CCN(C(=O)CNC2CCCCCCC2)CC1	1	21	0	x	1	-21
CS(=O)(=O)Nc1ccc(C2=NN(C(=O)c3ccco3)C(c3ccccc3)C2)cc1 (stereo unspecified)	-2	-6	-2	21	-14	x
CN(c1ccc(C(=O)N2CCCCC2)cc1)S(=O)(=O)c1ccccc1	2	4	0	x	-1	x
Cc1ccc(S(=O)(=O)Nc2ccc3c(c2)CC(=O)N([C@H](C)CO)C[C@@H](C)[C@@H](CN(C)Cc2ccc(C(F)(F)F)cc2)O3)cc1	x	x	x	67*	x	x
COc1cc(OC)cc(C(=O)Nc2ccc(S(=O)(=O)Nc3ccccn3)cc2)c1	0	33*	0	14	9	18
Nc1ccc(C(=O)Nc2cccc(NC(=O)c3ccc(N)cc3)c2)cc1	2	-4	x	-5	1	-1
CC(C)CNC(=O)COC(=O)CCC(=O)c1ccc(Cl)cc1	0	13	41*	12	-1	-2
O=C(COC(=O)/C=C/c1ccc(Cl)c(Cl)c1)NC1CCS(=O)(=O)C1 (stereo unspecified)	1	64*	-1	-18	1	-2
O=c1cc(/C=C/c2ccccc2)oc2c1ccc1ccccc12	x	-7	-1	-8	-55	x
CCC(=O)NC(=S)Nc1cccc(Cl)c1N1CCCCC1	0	-4	x	x	-4	x
O=C(CSc1nc2ccccc2o1)NCC1CCCO1 (stereo unspecified)	1	-2	0	-6	8	-5
Cc1ccccc1/C(N)=N/OC(=O)N1c2ccccc2Sc2ccccc21	0	0	-1	13	-3	x
N#C[C@@H]1[C@H](c2ccccc2-c2cccc(F)c2)[C@@H](CO)N1C(=O)C1CC1	x	x	x	x	x	77*
SMILES	CDK5 inh	CAL PDZ FP-1	CAL PDZ FP-2	C2C12 statin	dFosB act	S100A4 inh HTS
Cc1ccc(NC(=O)COC(=O)CCc2c(C)nc3nc(N)nn3c2C)cc1C	0	-2	0	-9	-1	2
CCOC1=C2[C@H](c3cccs3)N(S(=O)(=O)c3ccc(C)cc3)C[C@H]2n2c(=O)n(-c3ccccc3)c(=O)n2C1	x	x	x	-15	x	3
COC(=O)[C@H]1[C@H](CO)[C@H]2Cn3c(ccc(-c4cccc(F)c4)c3=O)[C@H]2N1C(=O)CC1CC1	x	x	x	18	x	-9
Cc1nn2c3ccccc3n(C)c2nc1=O	0	4	x	x	-5	x
C[C@@H]1CN([C@@H](C)CO)C(=O)Cc2cc(NC(=O)C3CCCCC3)ccc2O[C@H]1CN(C)Cc1ccc(Oc2ccccc2)cc1	x	x	x	88*	x	1
COCC(C)n1c(SCC(=O)N2CC(=O)Nc3ccccc32)nc2ccccc2c1=O (stereo unspecified)	-1	47*	-2	-4	-5	15
CCOC(=O)C(CC)n1cnc2c(nnn2-c2ccc(OC)cc2)c1=O (stereo unspecified)	0	-2	-1	98*	-10	x
O=C(Cn1cc([N+](=O)[O-])cn1)NCc1ccco1	0	2	0	4	-4	-4
C[C@H]1CN([C@@H](C)CO)C(=O)Cc2cc(NC(=O)Nc3ccc4c(c3)OCO4)ccc2O[C@@H]1CN(C)Cc1ccc(-c2ccccc2)cc1	x	x	x	76*	x	5
CCc1ccc(C2NC(=S)NC3=C2C(=O)N(c2ccccc2OC)C(c2ccc(CC)cc2)N3)cc1 (stereo unspecified)	2	1	-1	x	101*	x
C=C(C)C1CC=C(C)/C(=N/NC(=O)c2ccc(NC(=O)CCC)cc2)C1 (stereo unspecified)	1	-2	-3	4	-11	x
NC(=O)CC(NC(=O)c1ccccc1)c1ccc(NCCc2ccc(F)cc2)c([N+](=O)[O-])c1 (stereo unspecified)	0	0	0	20	-4	-3
CCOc1ccc(Cl)cc1S(=O)(=O)NCc1cccnc1	0	-3	-2	x	3	x
Cc1ccc(C2C(=O)N(C3CCC(C)CC3)CC(=O)N2C2CCCC2)cc1 (stereo unspecified)	0	13	0	124*	-11	x
CCN(CC)S(=O)(=O)c1ccc(-c2nnc(SCC(=O)Nc3ccc(OC)c(OC)c3)o2)cc1	0	4	-1	-4	u	x
CN(CC(=O)Nc1cc(Cl)ccc1C#N)C1CCS(=O)(=O)C1 (stereo unspecified)	-6	85*	-1	2	0	-2
CC1(C)CC(C(=O)Nc2nccs2)CCO1 (stereo unspecified)	0	7	-2	121*	-4	x
O=c1[nH]c2ccccc2c2nc(-c3cccc(S(=O)(=O)N4CCCC4)c3)nn12	-1	-4	-6	x	53*	5
N/C(=N\OC(=O)c1ccc2c(c1)OCO2)c1ccc(Cl)cc1	-1	2	1	0	-11	-3
Cc1ccc(C(C)C)c(OCCCN(C)Cc2ccccc2)c1	0	-4	-1	x	-10	x
O=C1NC[C@@H](CCCCN2C[C@H](Cc3ccccc3)N(CCc3ccccc3)C(=O)C2=O)N(Cc2ccccc2)C1=O	x	x	x	x	x	3
